Converted amounts (≈) assume the structure as drawn.
Legend:
Enterococcus faecium [1] = test: Antibacterial activity against glycopeptide resistant Enterococcus faecium 569 strain; type: functional
Method in brief: (§1)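 MIC by broth microdilution in Mueller Hinton broth following NCCLS procedures. Compounds were dissolved in 10% DMSO in water, then diluted in broth. Final DMSO was 1.28% at 128 µg/mL antibiotic down to 0.0013% at 0.13 µg/mL. Repeat determinations were usually identical and always within 2-fold.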

Staphylococcus aureus [2] = test: Antibacterial activity against glycopeptide intermediate resistant Staphylococcus aureus 3797 strain; type: functional; method in brief: as §1
Enterococcus faecium [3] = test: Antibacterial activity against glycopeptide susceptible Enterococcus faecium 568 strain; type: functional
Method in brief: (§2)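 MIC by broth microdilution in Mueller Hinton broth following NCCLS procedures. Compounds dissolved in 10% DMSO in water, then diluted in broth; test range 128 to 0.13 µg/mL, final DMSO 1.28% to 0.0013% accordingly. Repeat determinations usually identical and always within 2-fold. Strain 533 is a clinical isolate; strain 602 is a clinical S. haemoliticus isolate.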

[4] = test system: Staphylococcus epidermidis; test: Antibacterial activity against Staphylococcus epidermis 533 strain; type: functional
Enterococcus faecalis [5] = test: Antibacterial activity against glycopeptide resistant Enterococcus faecalis 560 strain; type: functional; method in brief: as §1
Staphylococcus aureus [6] = test: Antibacterial activity against glycopeptide intermediate resistant Staphylococcus aureus 3798 strain; type: functional; method in brief: as §1
Enterococcus faecalis [7] = test: Antibacterial activity against glycopeptide susceptible Enterococcus faecalis 559 strain; type: functional; method in brief: as §2
[8] = test system: Staphylococcus haemolyticus; test: Antibacterial activity against Staphylococcus haemolyticus 602 strain

| SMILES | MIC (Enterococcus faecium [1]) [µg/mL] | MIC (Staphylococcus aureus [2]) [µg/mL] | MIC (Enterococcus faecium [3]) [µg/mL] | MIC [4] [µg/mL] | MIC (Enterococcus faecalis [5]) [µg/mL] | MIC (Staphylococcus aureus [6]) [µg/mL] | MIC (Enterococcus faecalis [7]) [µg/mL] | MIC [8] [µg/mL] |
| --- | --- | --- | --- | --- | --- | --- | --- | --- |
| CN[C@H](CC(C)C)C(=O)N[C@H]1C(=O)N[C@@H](CC(N)=O)C(=O)N[C@H]2C(=O)N[C@H]3C(=O)N[C@H](C(=O)N[C@H](C(=O)NCc4ccc(-c5ccc(Cl)cc5)cc4)c4cc(O)cc(O)c4-c4cc3ccc4O)[C@H](O[C@H]3C[C@](C)(N)[C@@H](O)[C@H](C)O3)c3ccc(cc3)Oc3cc2cc(c3O[C@@H]2O[C@H](CO)[C@@H](O)[C@H](O)[C@H]2O[C@H]2C[C@](C)(N)[C@@H](O)[C@H](C)O2)Oc2ccc(cc2Cl)[C@H]1O | 4 (≈ 2.28 µM) | 4 (≈ 2.28 µM) | 1 (≈ 0.569 µM) | 2 (≈ 1.14 µM) | 4 (≈ 2.28 µM) | 4 (≈ 2.28 µM) | 2 (≈ 1.14 µM) | 1 (≈ 0.569 µM) |
| C[C@@H]1O[C@@H](O[C@H]2[C@H](Oc3c4cc5cc3Oc3ccc(cc3Cl)[C@@H](O)[C@@H](N)C(=O)N[C@@H](CC(N)=O)C(=O)N[C@H]5C(=O)N[C@H]3C(=O)N[C@H](C(=O)N[C@H](C(=O)O)c5cc(O)cc(O)c5-c5cc3ccc5O)[C@H](O[C@H]3C[C@](C)(N)[C@@H](O)[C@H](C)O3)c3ccc(cc3)O4)O[C@H](CO)[C@@H](O)[C@@H]2O)C[C@](C)(N)[C@H]1O | > 128 | 64 (≈ 44.7 µM) | 16 (≈ 11.2 µM) | 16 (≈ 11.2 µM) | > 128 | 64 (≈ 44.7 µM) | 16 (≈ 11.2 µM) | 16 (≈ 11.2 µM) |
| CCCCCCCCCCNC(=O)[C@H]1NC(=O)[C@H]2NC(=O)[C@H](NC(=O)[C@@H]3NC(=O)[C@H](CC(N)=O)NC(=O)[C@H](N)[C@H](O)c4ccc(c(Cl)c4)Oc4cc3cc(c4O[C@@H]3O[C@H](CO)[C@@H](O)[C@H](O)[C@H]3O[C@H]3C[C@](C)(N)[C@@H](O)[C@H](C)O3)Oc3ccc(cc3)[C@H]2O[C@H]2C[C@](C)(N)[C@@H](O)[C@H](C)O2)c2ccc(O)c(c2)-c2c(O)cc(O)cc21 | 2 (≈ 1.27 µM) | 4 (≈ 2.55 µM) | 2 (≈ 1.27 µM) | 0.5 (≈ 0.318 µM) | 4 (≈ 2.55 µM) | 8 (≈ 5.1 µM) | 2 (≈ 1.27 µM) | 1 (≈ 0.637 µM) |
| CCCCCCCCCCNC(=O)[C@H]1NC(=O)[C@H]2NC(=O)[C@H](NC(=O)[C@@H]3NC(=O)[C@H](CC(N)=O)NC(=O)[C@H](N)[C@H](O)c4ccc(c(Cl)c4)Oc4cc3cc(c4O)Oc3ccc(cc3)[C@H]2O)c2ccc(O)c(c2)-c2c(O)cc(O)cc21 | 64 (≈ 57.1 µM) | 32 (≈ 28.5 µM) | 64 (≈ 57.1 µM) | 16 (≈ 14.3 µM) | > 128 | 32 (≈ 28.5 µM) | 64 (≈ 57.1 µM) | 64 (≈ 57.1 µM) |
| CN[C@H](CC(C)C)C(=O)N[C@H]1C(=O)N[C@@H](CC(N)=O)C(=O)N[C@H]2C(=O)N[C@H]3C(=O)N[C@H](C(=O)N[C@H](C(=O)NCc4ccc(-c5ccc(Cl)cc5)cc4)c4cc(O)cc(O)c4-c4cc3ccc4O)[C@H](O)c3ccc(cc3)Oc3cc2cc(c3O)Oc2ccc(cc2Cl)[C@H]1O | 8 (≈ 6.11 µM) | 8 (≈ 6.11 µM) | 8 (≈ 6.11 µM) | 4 (≈ 3.06 µM) | 8 (≈ 6.11 µM) | 8 (≈ 6.11 µM) | 8 (≈ 6.11 µM) | 8 (≈ 6.11 µM) |
| CCCCCCCCCCNC(=O)[C@H]1NC(=O)[C@H]2NC(=O)[C@H](NC(=O)[C@@H]3NC(=O)[C@H](CC(N)=O)NC(=O)[C@H](NC(=O)[C@@H](CC(C)C)NC)[C@H](O)c4ccc(c(Cl)c4)Oc4cc3cc(c4O[C@@H]3O[C@H](CO)[C@@H](O)[C@H](O)[C@H]3O[C@H]3C[C@](C)(N)[C@@H](O)[C@H](C)O3)Oc3ccc(cc3)[C@H]2O[C@H]2C[C@](C)(N)[C@@H](O)[C@H](C)O2)c2ccc(O)c(c2)-c2c(O)cc(O)cc21 | 2 (≈ 1.18 µM) | 4 (≈ 2.36 µM) | 0.5 (≈ 0.295 µM) | 0.13 (≈ 0.0766 µM) | 4 (≈ 2.36 µM) | 4 (≈ 2.36 µM) | 1 (≈ 0.589 µM) | 0.13 (≈ 0.0766 µM) |
| NC(=O)C[C@@H]1NC(=O)[C@H](N)[C@H](O)c2ccc(c(Cl)c2)Oc2cc3cc(c2O)Oc2ccc(cc2)[C@@H](O)[C@@H]2NC(=O)[C@H](NC(=O)[C@@H]3NC1=O)c1ccc(O)c(c1)-c1c(O)cc(O)cc1[C@@H](C(=O)NCc1ccc(-c3ccc(Cl)cc3)cc1)NC2=O | 64 (≈ 54.1 µM) | 64 (≈ 54.1 µM) | 32 (≈ 27.1 µM) | 32 (≈ 27.1 µM) | 64 (≈ 54.1 µM) | 64 (≈ 54.1 µM) | 64 (≈ 54.1 µM) | 64 (≈ 54.1 µM) |
| CN[C@H](CC(C)C)C(=O)N[C@H]1C(=O)N[C@@H](CC(N)=O)C(=O)N[C@H]2C(=O)N[C@H]3C(=O)N[C@H](C(=O)N[C@H](C(=O)O)c4cc(O)cc(O)c4-c4cc3ccc4O)[C@H](O)c3ccc(cc3)Oc3cc2cc(c3O)Oc2ccc(cc2Cl)[C@H]1O [EREMOMYCIN AGLYCON] | > 128 | > 64 | 32 (≈ 28.8 µM) | 32 (≈ 28.8 µM) | > 128 | > 64 | 16 (≈ 14.4 µM) | 16 (≈ 14.4 µM) |
| CN[C@H](CC(C)C)C(=O)N[C@H]1C(=O)N[C@@H](CC(N)=O)C(=O)N[C@H]2C(=O)N[C@H]3C(=O)N[C@H](C(=O)N[C@H](C(=O)O)c4cc(O)cc(O)c4-c4cc3ccc4O)[C@H](O)c3ccc(c(Cl)c3)Oc3cc2cc(c3O[C@@H]2O[C@H](CO)[C@@H](O)[C@H](O)[C@H]2O[C@H]2C[C@](C)(N)[C@H](O)[C@H](C)O2)Oc2ccc(cc2Cl)[C@H]1O [VANCOMYCIN] | > 128 | 16 (≈ 11 µM) |  |  | > 128 | 8 (≈ 5.52 µM) | 1 (≈ 0.69 µM) |  |

Reference: ChEMBL document CHEMBL1136741, “Role of the glycopeptide framework in the antibacterial activity of hydrophobic derivatives of glycopeptide antibiotics” (2003)
